The results in this text go back to ChEMBL document CHEMBL1143626, “Morphiceptin analogues containing a dipeptide mimetic structure: an investigation on the bioactive topology at the mu-receptor” (J Med Chem, 2005).

The structures appear in SMILES notation. Where a SMILES comes first, the peptide text is derived from it. [ ]: non-standard residue; d: D form.

The species named for test [1] is Cavia porcellus. The test can be described thus: Inhibition of isolated guinea pig ileum contraction induced by electrical stimulation. The format is functional. In a few lines: (§1)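 Electrical field stimulation was applied after 30-40 min equilibration: train 100 ms, pulse width 1 ms, pulse interval 10 ms, supramaximal 20 V. Compounds were added cumulatively at 3-fold steps (0.1 nM to 1 µM), with parallel runs in 10 nM naloxone. Isotonic tension was recorded as % of control […]. Efficacy is the maximal inhibition; EC50 is the half-maximal concentration. Mean ± SEM, 4-6 experiments.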

Test [2] is filed under the species Cavia porcellus. Kind of test: Efficacy against isolated guinea pig ileum contraction induced by electrical stimulation. The format is functional. In a few lines: as §1
For the next test, the target named is Mu-type opioid receptor (Rattus norvegicus, UniProt P33535). The test can be described thus: Inhibition of [3H]DAMGO binding to rat whole brain Opioid receptor mu. The essentials:
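Rat whole-brain (minus cerebellum) membranes (0.3 mg protein) were incubated with 0.7 nM [3H]DAMGO and peptide (1 nM to 10 µM) for 2 h at 25 °C. Buffer was 50 mM Tris-HCl pH 7.4, 5 mM MgCl2, with protease inhibitors. Nonspecific binding was defined with 10 µM BNTX. Bound ligand was separated by GF/C filtration. Mean ± SEM, ≥3 experiments.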

Test [3] concerns the target Delta-type opioid receptor (Rattus norvegicus) (UniProt P33533). The test can be described thus: Inhibition of [3H]naltrindole binding to rat whole brain Opioid receptor delta at 1-10 uM. The essentials:
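Brain (minus cerebellum) membranes were labelled with [3H]naltrindole as the δ radioligand. […] Mean ± SEM, n experiments.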

Chain of Mu-type opioid receptor (P33535 whole entry): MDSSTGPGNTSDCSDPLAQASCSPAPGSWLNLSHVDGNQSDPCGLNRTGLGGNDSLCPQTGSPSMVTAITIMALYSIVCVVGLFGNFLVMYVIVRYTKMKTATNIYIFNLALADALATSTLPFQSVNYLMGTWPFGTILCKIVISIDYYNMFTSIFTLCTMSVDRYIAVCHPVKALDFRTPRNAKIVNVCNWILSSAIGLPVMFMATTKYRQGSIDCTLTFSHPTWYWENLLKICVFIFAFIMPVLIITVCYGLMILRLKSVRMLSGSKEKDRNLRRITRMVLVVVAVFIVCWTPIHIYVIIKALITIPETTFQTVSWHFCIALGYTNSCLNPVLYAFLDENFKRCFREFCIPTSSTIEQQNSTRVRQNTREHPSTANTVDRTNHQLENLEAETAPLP
Chain of Delta-type opioid receptor (Rattus norvegicus) (P33533 whole entry): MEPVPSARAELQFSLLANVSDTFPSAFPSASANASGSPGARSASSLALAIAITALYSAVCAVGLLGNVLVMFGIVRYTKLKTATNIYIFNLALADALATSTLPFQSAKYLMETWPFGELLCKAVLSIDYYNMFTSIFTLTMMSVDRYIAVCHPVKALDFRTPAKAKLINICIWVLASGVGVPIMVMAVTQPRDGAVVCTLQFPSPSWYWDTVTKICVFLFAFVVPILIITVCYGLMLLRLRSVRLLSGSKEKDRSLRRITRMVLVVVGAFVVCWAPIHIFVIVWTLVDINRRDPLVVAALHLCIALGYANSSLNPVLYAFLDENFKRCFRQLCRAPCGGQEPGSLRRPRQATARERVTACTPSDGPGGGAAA

By EC50 is commonly meant the concentration needed to bring the measured effect to its halfway point. Low values mean a more potent agent, high ones a less potent agent. As for `C[C@@H](NC(=O)[C@@H](N)Cc1ccc(O)cc1)C(=O)NCC(=O)N(C)[C@@H](Cc1ccccc1)C(=O)NCCO` [DAMGO], the response in the test filed under Cavia porcellus [1] was half-maximal at 36.2 nM (EC50). The same molecule had an Efficacy in the test listed under Cavia porcellus [2] of 61%.
In turn, `CN(C)C(=O)C(CCN1CCC(O)(c2ccc(Cl)cc2)CC1)(c1ccccc1)c1ccccc1` [LOPERAMIDE] yielded an EC50 in the test filed under Cavia porcellus [1] of 489 nM. In the test listed under Cavia porcellus [2], the Efficacy was 11%.
Molecule `NC(=O)[C@@H]1CCCN1C(=O)[C@H](Cc1ccccc1)NC(=O)[C@@H]1CCCN1C(=O)[C@@H](N)Cc1ccc(O)cc1` (H-YPFP-NH2) [listing 1 of 2 here] had an Efficacy in the test listed under Cavia porcellus [2] of 65%.
By Ki is commonly meant the equilibrium dissociation constant of an inhibitor or competing ligand from its target. For the molecule `NC(=O)[C@@H]1CCCN1C(=O)[C@H](Cc1ccccc1)NC(=O)[C@@H]1CCCN1C(=O)[C@@H](N)Cc1ccc(O)cc1` (H-YPFP-NH2) [listing 2 of 2 here], in the test filed under Cavia porcellus [1], the EC50 is 13 nM. The molecule also showed a Ki on Mu-type opioid receptor of 25.6 nM.
By inhibition is commonly meant the relative decrease from the control value, in per cent. High values mean a strong effect, low ones a weak effect. `NC(=O)[C@@H]1CCCN1C(=O)[C@H](Cc1ccccc1)NC(=O)[C@@H]1CSC([C@@H](N)Cc2ccc(O)cc2)N1` (stereo partly drawn) came in with an inhibition in test [3] of 10.2%. The Efficacy in the test filed under Cavia porcellus [2] is 17%.
In test [3], `NC(=O)[C@@H]1CSC([C@@H](Cc2ccccc2)NC(=O)[C@@H]2CCCN2C(=O)[C@@H](N)Cc2ccc(O)cc2)N1` (stereo partly drawn) had an inhibition of 42.2%. In the test filed under Cavia porcellus [1], this molecule came in with an EC50 of 36 nM. Besides, the Efficacy in the test listed under Cavia porcellus [2] came to 71%. Moreover, at Mu-type opioid receptor, affinity was put at a Ki of 290 nM.
In the test filed under Cavia porcellus [2], `CN1CC[C@]23c4c5ccc(O)c4O[C@H]2[C@@H](O)C=C[C@H]3[C@H]1C5` [MORPHINE] had an Efficacy of 66%.
In the case of `NC(=O)[C@@H]1CSC([C@H](Cc2ccccc2)NC(=O)[C@@H]2CCCN2C(=O)[C@@H](N)Cc2ccc(O)cc2)N1` (stereo partly drawn), in test [3], the inhibition is 22.7%. The molecule further returned an EC50 in the test listed under Cavia porcellus [1] of 9.7 nM. Further, the Efficacy in the test filed under Cavia porcellus [2] came to 65%. At Mu-type opioid receptor, this molecule came in with a Ki of 14.1 nM.
Turning to `NC(=O)[C@@H]1CSC([C@H](Cc2c[nH]c3ccccc23)NC(=O)[C@@H]2CCCN2C(=O)[C@@H](N)Cc2ccc(O)cc2)N1` (stereo partly drawn), the inhibition in test [3] came out at 67.8%. Moreover, the midpoint of the response in the test filed under Cavia porcellus [1], the EC50, lay at 28 nM. The Efficacy in the test listed under Cavia porcellus [2] stood at 70%. The same molecule registered an inhibition constant (Ki) on Mu-type opioid receptor of 178 nM.
In test [3], `NC(=O)[C@H]1CCCN1C(=O)[C@H](Cc1ccccc1)NC(=O)[C@@H]1CCCN1C(=O)[C@@H](N)Cc1ccc(O)cc1` (H-YPF[dP]-NH2) registered an inhibition of 23.6%.
